Data as given in ChEMBL document CHEMBL4513216, “Probing the Open Global Health Chemical Diversity Library for Multistage-Active Starting Points for Next-Generation Antimalarials” (ACS Infect Dis, 2020).

assay: Toxicity liver stage against HepG2, at 10uM; assay type: cell-based; parameters: test concentration 10 uM, cell line HepG2-A16-CD81EGFP; conditions: human, HepG2-A16-CD81EGFP cells; read-out: INHIBITION
In short: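 Uninfected HepG2-A16-CD81EGFP cells, 3 × 10^3 per well, 1536-well, plated on prespotted compound at 10 μM final, parasite-free screening media added to match infected plates; puromycin 10 μM positive, DMSO 0.5% negative; run in parallel with 48 h PbLuc assay at 37 °C, 5% CO2; viability by CellTiter-Glo luminescence, normalized to controls.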

Compound	cytotoxicity at 10 µM
CC(=O)c1ccc(S(=O)(=O)N2CCOC(Cn3ccnc3)C2)cc1 (centres undefined)	6.58%
O=C(NC[C@H]1OC[C@@H](NCc2ccccn2)[C@@H]1O)c1ccncc1	-9.77%
O=C(NC[C@H]1OC[C@@H](NC2CCCC2)[C@@H]1O)C1CCCC1	-2.15%
CC(C)N1CC[C@H](c2nc3ccc(C(F)(F)F)cc3[nH]2)C1	-2.07%
CC(=O)N1CC[C@H](c2nnc(Cc3c[nH]c4ccccc34)o2)C1	8.12%
Cc1cc(CN(C)CCC(O)c2ccccc2)no1 (centres undefined)	0.238%
CO[C@@H]1CN(c2ccccc2)S(=O)(=O)[C@@]12CCNC2	-2.64%
CC[C@H](C)[C@H](NC(=O)c1cccc(-n2cnnn2)c1)C(=O)OC	7.98%
CCc1c(C)sc2nc3n(CCN(C)C)nc(SC)n3c(=O)c12	2.26%
CNC(=O)c1nc(CC(=O)Nc2ccc3cc[nH]c3c2)no1	7.98%
Cc1cc(C(O)CCNC(=O)COc2ccccc2F)c(C)o1 (centres undefined)	0.931%
CCC(=O)NCc1cc(C2CC2)n(C2CCCC2)n1	-4.36%
Cn1cc(CN2CCc3ncnc(N4CCCC4)c3CC2)cn1	-0.818%
Cn1cccc1C(=O)N1C[C@@H]2CCCO[C@@H]2[C@H](N2CCOCC2)C1	-1.19%
Cc1noc(C)c1CN1C[C@@H]2CN(C(=O)c3cscn3)C[C@@H]2C1	-3.09%
Cc1ccc(C(=O)N2CCc3ncc(Cn4cccn4)n3CC2)cn1	7.25%
Cc1cccc(CN2C[C@@H]3CN(C(=O)c4ccco4)C[C@@H]3C2=O)c1	-3.72%
CC(=O)N1CCOC2(CCCN(Cc3ccc(Cl)c(C(F)(F)F)c3)C2)C1 (centres undefined)	3.68%
O=C(O)CN1CCC2(CCc3ccccc32)CC1	-3.7%
Cc1nc(CO[C@@H]2CN(Cc3ccccn3)[C@@H]3COC[C@@H]32)cs1	5.45%
OCCNc1nc(NCc2cccnc2)nc2nccnc12	-3.55%
COCC(=O)N1CC[C@@H]2CN(Cc3cccc(Cl)c3)S(=O)(=O)[C@@H]2CC1	-3.07%
Cc1cc(C(=O)Nc2cnn(CC(F)(F)F)c2)nc(N2CCOCC2)n1	-2.02%
Cc1cc(C)nc(Nc2nccnc2C2CCCN(C(C)C)C2)n1 (centres undefined)	-6.15%
Cc1nc2c(c(=O)[nH]1)CN(Cc1ccc3c(c1)CCCN3C)CC2	-3.55%
Cc1ccc(-c2nc(C3CCN(C(=O)c4cnn(C)c4)CC3)no2)cn1	-1.55%
CNC(=O)C1(CCCc2ccccn2)CN(Cc2scnc2C)C1	18%

Compound	cytotoxicity at 10 µM
Cc1cc(C)n(CC(=O)N2CCCC(c3cc4cccnc4[nH]3)C2)n1 (centres undefined)	8.3%
Cn1c(=O)cc(C(=O)NC(Cc2ccsc2)c2cccnc2)[nH]c1=O (centres undefined)	0.913%
COCCn1cnnc1C1CCCN(c2cnccn2)C1 (centres undefined)	-2.22%
CCS(=O)(=O)N1CCc2nc(C3CCN(C(=O)C4CC4)C3)nc(O)c2C1 (centres undefined)	-25.9%
Cc1nc(O)c2nnn(C[C@H]3CCCN3C(=O)C3CCCC3)c2n1	-26.9%
Cc1cnn(CC2CCN(CC(O)CN3CCC(C)CC3)CC2)c1 (centres undefined)	5.11%
CC(c1ccccc1Cl)N(C(=O)CSCC(N)=O)C1CC1 (centres undefined)	-36.3%
Cc1ccc(C2CN(CCS(=O)(=O)C(C)C)CCO2)c(C)c1 (centres undefined)	8.25%
CC(NC(=O)NCCCO)c1ccc(-c2ccncc2)cc1 (centres undefined)	6.93%
CCc1noc(C(C)N2CCN(Cc3cnc(C)cn3)CC2)n1 (centres undefined)	-8.54%
O=C(c1cccnc1-n1cncn1)N1CCN(CC(F)(F)F)CC1	4.39%
CCc1nc2n(n1)CC(NCc1cnc(N(CC)CC)s1)CC2 (centres undefined)	7.39%
Cc1cc(CSC2CCCN(c3cnn(C)c3)C2=O)no1 (centres undefined)	29.7%
COc1cccc(S(=O)(=O)NC(=O)CC2CCCC2)c1	3.13%
CC(=O)c1c(F)cccc1NCC(O)C(C)(C)C (centres undefined)	18.7%
O=S1(=O)CCN2C(=N1)Oc1ccc(Cl)cc12	13.7%
CCN1CC2(CC1=O)CN(C(=O)NC(C)C)CCN(C(=O)C(C)C)C2 (centres undefined)	0.508%
CCC(C)(C)C(=O)N1C[C@@H]2C[C@@H](c3nnc(C)[nH]3)O[C@@H]2C1	4.79%
Cc1ccc2c(n1)N(Cc1cccnc1)CCN(Cc1cnn(C)c1)C2	9.12%
Cc1noc(C)c1C(=O)N1CC[C@H]2C[C@@H](c3ccncn3)O[C@@H]2C1	-2.16%
COc1ccc(C2(C(=O)N3CC[C@@]4(O)CCNC[C@H]4C3)CCCC2)cc1	6.03%
CCc1nc(C)c(CN2CCN(c3ncnc4scc(C)c34)CC2)[nH]1	16.4%
Cc1nc(C(C)C)sc1CNC(=O)CCCN1CCCCC1	-13.8%
O=C(O)C1(Oc2ccccc2F)CCN(C/C=C/c2ccco2)CC1	-6.49%
CCOCC(=O)NC(C)c1cc(C)ccc1C (centres undefined)	5.6%
Cn1cc(CN2CCCC(CCc3c(F)cccc3F)C2)cn1 (centres undefined)	-7.55%
CC(C)[C@@H]1CN(S(=O)(=O)c2cccc(C(=O)O)c2)C[C@H]1N(C)C	-39.1%

Compound	cytotoxicity at 10 µM
O=C(c1cc(COc2ccc3c(c2)OCO3)[nH]n1)N1CCCCO1	-2.47%
NC(=O)c1ccc(N2CCN(Cc3c(Cl)cncc3Cl)CC2)nc1	10.6%
CCN1CC2(CCN(C(=O)C(C)Oc3ccc(F)cc3Cl)CC2)CC1=O (centres undefined)	-2.98%
Cc1cnc(N2CC[C@@]3(O)CCCC[C@H]3C2)nc1-c1ccnn1C	0.276%
CN(CC1Cc2ccccc2CN1C)c1nc(N)nc2c1CCNCC2 (centres undefined)	0.0642%
CC(C)Cc1nc(CCn2ccc(=O)[nH]c2=O)n(-c2ccccn2)n1	-5.41%
Cc1nc(C)n(CC2CN(CC(=O)NC3CCCC3)CCO2)n1 (centres undefined)	-4.83%
Cc1nc(C)n(CC2CCCCN2Cc2cnc(C)s2)n1 (centres undefined)	-2.66%
Cc1cnn(C2CCCN(C(=O)c3ccc(-n4cccn4)nc3)C2)c1 (centres undefined)	-6.12%
COc1c(CNC2CCN(c3ncccn3)CC2)c(C)nn1C	-1.66%
O=C(CCOc1ccc(F)cc1)N1CCCC1Cn1cccn1 (centres undefined)	-2.7%
c1cnnc(N2CCCC2CNCc2nc(-c3ccco3)no2)c1 (centres undefined)	-10.2%
CCc1ccsc1C(=O)N1CCCN(Cc2nccn2CC)CC1	1.84%
c1cnnc(N2CCCC(NCc3ccncc3)C2)c1 (centres undefined)	-5.39%
Cn1cnnc1C1CCCN(C(=O)c2ccc3c(c2)OCCO3)C1 (centres undefined)	-11%
Cc1ccsc1C(=O)NCCCn1nc2ccccn2c1=O	-1.1%
c1ccc2oc(CCCN3CCCC3Cn3cncn3)nc2c1 (centres undefined)	-1.42%
CCN(CC)C(C(=O)NCc1ccc(N2CCCC2)nc1)C(C)C (centres undefined)	-8.08%
O=C(CCN1CCCC1c1cccs1)N1CCc2sccc2C1 (centres undefined)	-0.636%
Cc1ccc(C(=O)N2CCC3(CC2)CC(c2ccccc2)C(=O)N3)cn1 (centres undefined)	-7.42%
CN1CCC2(CCN(c3ncc(F)cn3)CC2)C1=O	0.411%
Cc1occc1C(=O)N1CCC2(CC1)CN(Cc1nccs1)CCO2	5.22%
CCCS(=O)(=O)N1C[C@@H](Oc2ncccc2F)[C@H]2OCCC[C@H]21	2.95%
O=C(Cc1cccs1)N1CC[C@H]2[C@@H]1CCC(=O)N2c1cccnc1	3.94%
COc1ccc(CN2CCC3(CC2)NC(=O)CC3c2ccncc2)cc1 (centres undefined)	5.97%
